# Experimental data as given in PMC8923061 (ACS Pharmacology & Translational Science, 2022).
# Counter-ions that a name gives are not always drawn. Like-named read-outs stand apart in the source and are kept apart here.
# What was measured:
# [1] = target: LPA1 receptor (Cricetulus griseus, UniProt G3HUC7); assay type: cell-based, Chinese hamster; settings: CHOK1/Gα15/GCaMP6s-CAAX
# [2] = target: CaV3.1 (Homo sapiens, UniProt O43497); assay type: cell-based; settings: GCaMP6s-CAAX FLIPR, CRC, low CaCl2
# In short: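 HEK293 cells co-expressing CaV3.1, Kir2.3 and GCaMP6s-CAAX in DMEM/F-12 GlutaMAX + 10% FBS + 1.25 μg/mL puromycin. Induced with 1 μg/mL doxycycline, seeded at 16k/well on poly-D-lysine and grown 2 days at 37 °C. Equilibrated ~60 min at room temperature in the dark in buffer (133 mM NaCl, 10 HEPES, 10 glucose, 4 KCl, 1 CaCl2, pH 7.3). Stimulated with 1.5 mM (low) or 5.0 mM (high) CaCl2 on FLIPR Tetra at room temperature; peak over baseline used.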
# [3] = target: CaV3.3 (Homo sapiens, UniProt Q9P0X4); experiment: cell-based; assay type: cell-based; settings: for potentiator activity at CaV3.3: GCaMP6s-CAAX FLIPR, CRC, EC10 KCl
# [4] = target: CaV3.2 (Homo sapiens, UniProt O95180); assay type: cell-based; settings: GCaMP6s-CAAX FLIPR, CRC, EC10 KCl
# In short: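 Inducible HEK293 CaV3.2/Kir2.3/GCaMP6s-CAAX cells, with no antibiotics in assay plates. Doxycycline (1 μg/mL) induction, 16k/well, 2 days at 37 °C, then ~60 min at room temperature in buffer of 133 mM NaCl, 10 HEPES, 10 glucose, 4 KCl, 1 CaCl2, pH 7.3. […] Peak response over baseline after each addition.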
# [5] = target: C3a receptor (Cricetulus griseus, UniProt A0A061I1T5); assay type: cell-based, Chinese hamster; settings: read-out: EC50, increase in fluorescence (C3a receptor); CHOK1/Gα15/GCaMP6s-CAAX
# In short: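 CHOK1-Gα15 cells stably expressing GCaMP6s-CAAX, kept in F-12K + 10% FBS with hygromycin (100 μg/mL) and G-418 (700 μg/mL). Seeded at 16k/well and grown 2 days at 37 °C. Buffer was HBSS + 20 mM HEPES + 0.1% fatty-acid-free BSA, pH 7.3; 30 min at 37 °C in the dark. FLIPR Tetra at 37 °C: ex 470-495/em 515-575 nm, 1 Hz, two additions. Agonist was hC3a; antagonist mode used 20 nM hC3a. Peak over baseline, scaled from buffer (0%) to saturating agonist (100%). Four replicates, two experiments.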
# CaV3.3, sequence (Q9P0X4 whole entry): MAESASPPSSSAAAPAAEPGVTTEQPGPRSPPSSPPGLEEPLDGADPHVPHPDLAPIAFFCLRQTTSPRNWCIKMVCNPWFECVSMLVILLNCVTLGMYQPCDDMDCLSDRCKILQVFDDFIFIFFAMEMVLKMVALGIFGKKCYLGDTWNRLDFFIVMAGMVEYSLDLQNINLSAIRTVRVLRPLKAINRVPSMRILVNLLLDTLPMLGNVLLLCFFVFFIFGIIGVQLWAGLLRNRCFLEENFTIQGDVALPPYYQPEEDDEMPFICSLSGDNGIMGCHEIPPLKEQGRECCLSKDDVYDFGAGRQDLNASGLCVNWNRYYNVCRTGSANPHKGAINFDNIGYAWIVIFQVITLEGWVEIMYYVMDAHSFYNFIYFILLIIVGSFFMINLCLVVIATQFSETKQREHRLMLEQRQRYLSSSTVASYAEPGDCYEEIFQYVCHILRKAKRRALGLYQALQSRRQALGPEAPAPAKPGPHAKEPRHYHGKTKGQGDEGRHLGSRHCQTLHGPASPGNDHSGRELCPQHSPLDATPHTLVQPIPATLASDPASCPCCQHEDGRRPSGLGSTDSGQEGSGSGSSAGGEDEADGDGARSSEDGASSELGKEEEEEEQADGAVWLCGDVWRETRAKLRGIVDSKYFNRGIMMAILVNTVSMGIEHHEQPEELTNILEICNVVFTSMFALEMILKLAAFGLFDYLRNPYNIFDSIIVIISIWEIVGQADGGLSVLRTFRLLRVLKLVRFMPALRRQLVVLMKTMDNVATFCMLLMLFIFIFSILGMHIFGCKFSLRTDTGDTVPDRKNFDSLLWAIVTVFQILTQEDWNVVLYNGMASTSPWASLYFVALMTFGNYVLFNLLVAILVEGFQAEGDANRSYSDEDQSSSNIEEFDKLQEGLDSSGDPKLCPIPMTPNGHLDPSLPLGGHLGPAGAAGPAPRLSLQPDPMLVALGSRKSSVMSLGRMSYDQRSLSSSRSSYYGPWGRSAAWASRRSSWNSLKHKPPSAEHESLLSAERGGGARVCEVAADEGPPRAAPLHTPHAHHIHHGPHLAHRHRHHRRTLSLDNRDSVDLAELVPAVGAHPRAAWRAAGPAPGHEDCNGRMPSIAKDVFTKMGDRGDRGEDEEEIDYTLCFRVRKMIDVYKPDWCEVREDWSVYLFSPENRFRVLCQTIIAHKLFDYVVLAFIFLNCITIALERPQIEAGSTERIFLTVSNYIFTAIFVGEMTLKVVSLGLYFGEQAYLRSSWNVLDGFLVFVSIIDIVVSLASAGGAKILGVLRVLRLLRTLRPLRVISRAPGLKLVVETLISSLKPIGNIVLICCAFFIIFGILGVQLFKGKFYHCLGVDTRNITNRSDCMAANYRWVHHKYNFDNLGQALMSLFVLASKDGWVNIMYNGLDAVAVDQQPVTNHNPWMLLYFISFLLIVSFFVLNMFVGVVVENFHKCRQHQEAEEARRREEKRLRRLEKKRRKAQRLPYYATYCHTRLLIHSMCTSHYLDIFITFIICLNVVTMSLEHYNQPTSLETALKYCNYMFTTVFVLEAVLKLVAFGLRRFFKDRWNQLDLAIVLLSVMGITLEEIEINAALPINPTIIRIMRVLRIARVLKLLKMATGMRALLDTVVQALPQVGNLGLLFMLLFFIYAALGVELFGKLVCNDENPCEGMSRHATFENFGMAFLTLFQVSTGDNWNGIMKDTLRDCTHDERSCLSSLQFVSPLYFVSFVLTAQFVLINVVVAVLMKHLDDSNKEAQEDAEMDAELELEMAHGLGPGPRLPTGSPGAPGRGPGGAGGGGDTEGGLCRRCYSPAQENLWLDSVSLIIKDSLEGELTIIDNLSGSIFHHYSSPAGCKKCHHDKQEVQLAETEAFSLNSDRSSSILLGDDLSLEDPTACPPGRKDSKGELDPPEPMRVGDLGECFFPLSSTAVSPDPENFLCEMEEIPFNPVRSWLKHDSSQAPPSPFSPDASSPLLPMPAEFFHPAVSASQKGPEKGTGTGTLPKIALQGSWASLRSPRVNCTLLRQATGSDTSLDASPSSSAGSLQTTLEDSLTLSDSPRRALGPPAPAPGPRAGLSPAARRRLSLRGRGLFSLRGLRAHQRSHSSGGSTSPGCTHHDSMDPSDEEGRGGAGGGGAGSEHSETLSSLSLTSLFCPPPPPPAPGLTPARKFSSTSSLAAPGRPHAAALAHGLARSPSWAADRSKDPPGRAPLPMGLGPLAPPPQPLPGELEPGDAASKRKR
# LPA1 receptor, sequence (G3HUC7 1-364): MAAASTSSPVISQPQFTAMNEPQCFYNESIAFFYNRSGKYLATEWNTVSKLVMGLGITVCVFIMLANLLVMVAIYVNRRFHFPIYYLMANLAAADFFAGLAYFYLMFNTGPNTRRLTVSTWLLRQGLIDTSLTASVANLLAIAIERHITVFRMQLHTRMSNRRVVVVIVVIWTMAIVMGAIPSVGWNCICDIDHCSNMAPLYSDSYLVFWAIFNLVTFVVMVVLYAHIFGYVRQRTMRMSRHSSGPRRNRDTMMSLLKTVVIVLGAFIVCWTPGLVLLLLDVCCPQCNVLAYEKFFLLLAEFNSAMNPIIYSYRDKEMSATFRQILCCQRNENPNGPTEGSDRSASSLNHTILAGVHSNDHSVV
# CaV3.2, sequence (O95180 whole entry): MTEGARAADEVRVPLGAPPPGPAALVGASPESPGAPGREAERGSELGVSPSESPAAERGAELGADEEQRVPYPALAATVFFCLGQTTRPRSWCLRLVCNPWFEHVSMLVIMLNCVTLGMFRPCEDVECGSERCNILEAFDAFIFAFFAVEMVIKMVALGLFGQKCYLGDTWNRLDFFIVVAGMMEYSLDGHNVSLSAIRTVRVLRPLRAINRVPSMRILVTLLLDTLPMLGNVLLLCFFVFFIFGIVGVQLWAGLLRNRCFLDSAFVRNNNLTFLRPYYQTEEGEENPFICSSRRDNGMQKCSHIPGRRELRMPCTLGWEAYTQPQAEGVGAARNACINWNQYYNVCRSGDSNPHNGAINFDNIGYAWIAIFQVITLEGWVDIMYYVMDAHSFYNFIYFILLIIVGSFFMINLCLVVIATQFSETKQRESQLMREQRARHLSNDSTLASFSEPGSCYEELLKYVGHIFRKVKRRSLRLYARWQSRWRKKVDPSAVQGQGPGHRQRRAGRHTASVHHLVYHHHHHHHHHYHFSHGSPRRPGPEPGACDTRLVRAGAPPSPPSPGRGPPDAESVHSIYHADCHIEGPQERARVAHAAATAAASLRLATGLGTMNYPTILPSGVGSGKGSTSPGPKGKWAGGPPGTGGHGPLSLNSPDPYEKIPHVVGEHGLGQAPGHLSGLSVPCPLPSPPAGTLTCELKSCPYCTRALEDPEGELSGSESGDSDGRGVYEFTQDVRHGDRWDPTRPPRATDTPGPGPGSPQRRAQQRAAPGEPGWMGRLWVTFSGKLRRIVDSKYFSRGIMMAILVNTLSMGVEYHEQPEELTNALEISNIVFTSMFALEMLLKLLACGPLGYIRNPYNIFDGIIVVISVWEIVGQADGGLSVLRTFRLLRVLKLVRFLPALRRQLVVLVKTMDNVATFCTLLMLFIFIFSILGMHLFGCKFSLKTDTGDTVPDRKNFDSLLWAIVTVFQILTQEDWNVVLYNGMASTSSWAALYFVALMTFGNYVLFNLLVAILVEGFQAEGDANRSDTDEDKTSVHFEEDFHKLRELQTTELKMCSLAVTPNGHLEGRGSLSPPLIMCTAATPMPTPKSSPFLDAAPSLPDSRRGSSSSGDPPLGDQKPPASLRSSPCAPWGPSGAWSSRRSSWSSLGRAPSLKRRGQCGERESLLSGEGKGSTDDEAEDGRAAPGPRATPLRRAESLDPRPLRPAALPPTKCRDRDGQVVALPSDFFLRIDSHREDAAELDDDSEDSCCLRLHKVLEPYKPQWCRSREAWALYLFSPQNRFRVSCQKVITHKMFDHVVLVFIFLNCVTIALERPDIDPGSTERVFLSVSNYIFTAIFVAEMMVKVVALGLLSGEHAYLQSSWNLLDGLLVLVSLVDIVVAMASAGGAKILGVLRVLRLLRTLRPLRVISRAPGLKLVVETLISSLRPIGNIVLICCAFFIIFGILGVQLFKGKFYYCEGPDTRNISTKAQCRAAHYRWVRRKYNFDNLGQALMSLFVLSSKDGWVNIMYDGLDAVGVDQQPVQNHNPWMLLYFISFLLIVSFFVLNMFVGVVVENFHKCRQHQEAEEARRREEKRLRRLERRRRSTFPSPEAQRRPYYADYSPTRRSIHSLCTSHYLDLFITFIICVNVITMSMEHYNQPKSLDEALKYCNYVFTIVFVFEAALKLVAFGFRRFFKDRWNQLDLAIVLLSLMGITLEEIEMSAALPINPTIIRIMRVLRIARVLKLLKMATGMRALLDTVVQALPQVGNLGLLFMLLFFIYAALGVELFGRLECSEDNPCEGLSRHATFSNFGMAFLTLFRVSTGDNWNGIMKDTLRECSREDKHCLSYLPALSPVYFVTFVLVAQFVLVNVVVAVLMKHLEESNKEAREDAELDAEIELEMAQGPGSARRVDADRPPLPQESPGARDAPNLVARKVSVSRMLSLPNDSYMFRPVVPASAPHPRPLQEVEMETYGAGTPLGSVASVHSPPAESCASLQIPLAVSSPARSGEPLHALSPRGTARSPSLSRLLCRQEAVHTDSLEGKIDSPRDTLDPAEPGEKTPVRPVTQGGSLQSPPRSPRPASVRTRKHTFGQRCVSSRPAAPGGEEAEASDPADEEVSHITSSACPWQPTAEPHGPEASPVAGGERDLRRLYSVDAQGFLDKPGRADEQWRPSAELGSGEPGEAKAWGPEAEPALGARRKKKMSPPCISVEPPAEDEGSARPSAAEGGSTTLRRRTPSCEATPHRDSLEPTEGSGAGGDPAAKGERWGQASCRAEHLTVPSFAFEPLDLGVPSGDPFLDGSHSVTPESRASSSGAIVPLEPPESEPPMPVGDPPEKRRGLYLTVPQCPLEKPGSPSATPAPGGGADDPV
molecule,measurement,setting,value
Cc1noc(-c2ccc(-c3ccc(CC(=O)O)cc3)cc2)c1NC(=O)O[C@H](C)c1ccccc1 [AM095],IC50,"[1]; read-out: IC50, block of LPA1-mediated signal, EC80 agonist",240 ± 20 nM
CCOC(=O)C1=C(N2CCCCC2)C2(CC1=O)C(=O)N=C1C(C)=CC=CN12 (centres unmarked) [SAK3],potentiator activity at CaV3.1,[2],neither SAK3 (Figure 3D) nor ST-101 (Supporting Information Figure S3) displayed potentiator activity
same,potentiator activity at CaV3.3,[3],neither SAK3 (Figure 3D) nor ST-101 (Supporting Information Figure S3) displayed potentiator activity
same,potentiator activity at CaV3.2,[4],neither SAK3 (Figure 3D) nor ST-101 (Supporting Information Figure S3) displayed potentiator activity
O=C1N=C2C=CC=CN2C12Cc1ccccc1C2 [ST-101],potentiator activity at CaV3.1,[2],neither SAK3 (Figure 3D) nor ST-101 (Supporting Information Figure S3) displayed potentiator activity
same,potentiator activity at CaV3.3,[3],neither SAK3 (Figure 3D) nor ST-101 (Supporting Information Figure S3) displayed potentiator activity
same,potentiator activity at CaV3.2,[4],neither SAK3 (Figure 3D) nor ST-101 (Supporting Information Figure S3) displayed potentiator activity
CC1=C(C(=O)OC(C)C)C(c2cccc([N+](=O)[O-])c2)C(C(=O)OC2CN(C(c3ccccc3)c3ccccc3)C2)=C(N)N1 (centres unmarked) [azelnidipine],IC50,[3],26000 nM
Fc1ccc(C(c2ccc(F)cc2)N2CCN(C/C=C/c3ccccc3)CC2)cc1 [flunarizine dihydrochloride],IC50,[3],1200 nM
CCOC(=O)Nc1ccc(NCc2ccc(F)cc2)nc1N [flupirtine maleate],IC50,[3],3500 nM
COC(=O)C1=C(C)NC(C)=C(C(=O)OC(C)(C)CN(C)CCC(c2ccccc2)c2ccccc2)C1c1cccc([N+](=O)[O-])c1 (centres unmarked) [lercanidipine hydrochloride],IC50,[3],410 nM
CN(C)C(=O)C(CCN1CCC(O)(c2ccc(Cl)cc2)CC1)(c1ccccc1)c1ccccc1 [loperamide hydrochloride],IC50,[3],1300 nM
CC(C)c1ccc(CC(=O)N[C@H](C)c2ccc(OCC(F)(F)F)cn2)cc1 [mk-8998],IC50,[3],37 nM
COC(=O)C1=C(C)NC(C)=C(C(=O)OCCN(C)Cc2ccccc2)C1c1cccc([N+](=O)[O-])c1 (centres unmarked) [nicardipine hydrochloride],IC50,[3],2100 nM
CCOC(=O)C1=C(C)NC(C)=C(C(=O)OC)C1c1cccc([N+](=O)[O-])c1 (centres unmarked) [nitrendipine],IC50,[3],18000 nM
CCOC(=O)Nc1ccc(NCc2ccc(F)cc2)cc1N [retigabine],IC50,[3],9400 nM
C[C@@H](NC(=O)Cc1ccc(C2CC2)cc1)c1ccc(OCC(F)(F)F)cn1 [tta-a2],effect on KCl-induced CaV3.3-dependent fluorescence signal,[3],blocked
same,IC50,[3]; read-out: IC50 against CaV3.3,53 nM
human C3a [hC3a],EC50,[5],4.5 ± 0.5 nM
lysoPA18:1,EC50,"[1]; read-out: EC50, increase in fluorescence (LPA1 receptor agonist)",1010 ± 190 nM
